The viability is a read-out of living cells in per cent, often relative to untreated cells. As usually defined, the inhibition is the drop in the measured response relative to a control, in per cent.

14 molecules from PubChem BioAssay can be followed below.

Calls of active or inactive are those of the source.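 How the source made its calls, unless noted: active means viability at or below 10% of carrier control in both of two separate runs; inconclusive means viability at or below 10% in only one of the two runs; inactive means the rest.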

The nature of experiment [1]: reducers of endogenous Her2 protein level, primary screen, SKBR3 breast tumor cells, AlphaScreen, ATP viability (AID 461;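 active means Her2 level under about 52% in both replicate screens, with viability over 70% of control, limit read from the data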;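 on Her2 level: lower value means less Her2 protein in the cells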;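 on viability: percent of carrier control wells set as 100% viability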). Conditions: 18-24 h, measured here: SKBR3 viability, ATP luminescence, at 10 µM. On the technique in general: In Alpha technology, singlet oxygen from a donor bead excites a nearby acceptor bead.
Experiment [2] concerns the target Receptor tyrosine-protein kinase erbB-2 (Homo sapiens) (UniProt P04626). The experiment is described as above. The note with it: 18-24 h, at 10 µM, stronger effect = lower value.
Experiment [3] is described as follows: SK-BR-3 cell growth inhibitors, pilot screen, 24 h, human (AID 572).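 Further: compound exposure lasted between 18 and 24 h rather than exactly 24 h; 100% = carrier-treated control wells.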 The note with it: SK-BR-3 viability, CellTiter-Glo luminescence, at 10 µM, stronger effect = lower value. (In general: ATP-based viability assays read luminescence as a measure of living cells.)
Experiment [4] can be described thus: HUVEC growth inhibition – cell-based, human, primary screen (AID 575;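 active means viability at or below 30% in both replicate assays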;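 further: 100% = median of untreated cell wells with 0.1% DMSO on each plate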). Conditions: HUVEC proliferation, CellTiter-Glo luminescence, 72 h; at 10 µM; stronger effect = lower value. Put shortly:
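Test system: primary human umbilical vein endothelial cells. Quantity: 1250 cells/well. Compound: single 10 µM dose, 0.1% DMSO, from 5x medium stock. Timing: 72 h treatment at 37 °C. Detection: ATP-based CellTiter-Glo luminescent read. Benchmarks: vehicle and MePR control wells. Format: 384-well plates coated with collagen.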

Experiment [5] is described as follows: growth inhibitors of H69AR lung tumor, primary screen, human, duplicate replicates (AID 580;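 active means viability at or under a set limit in both replicates, limit being median viability minus 3 SD, cut at about 48% in these data, passing the limit was not always enough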;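 further: 100% = mean luminescence of untreated wells and 0% = no signal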). The note with it: H69AR lung tumor cells viability, ATP luminescence, 72 h; at 10 µM; stronger effect = lower value.
Experiment [6] can be described thus: reversal of MRP1-mediated doxorubicin resistance, pilot screen, H69AR cells, doxorubicin co-treatment (AID 601;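 active means viability loss from added drug above about 55%, and viability with drug at most 40%, in both replicates, limit read from the data, passing the limit was not always enough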). Conditions: CellTiter-Glo, 72 h, at 10 µM; for differential viability (reversal): stronger effect = higher value.
The nature of experiment [7]: 384-well plate pilot, post-Golgi transport modulator project, inhibition of yeast transport mutant growth (AID 636; in the data active means inhibition above about 31%). Conditions: absorbance 615 nm, about 18 h, stronger effect = higher value.
A short description of experiment [8]: growth suppression of yeast trafficking mutant, preliminary HTS, modulators of trafficking downstream of Golgi apparatus project, 1536-format plate, OD 615 nm (AID 637; in the data active means inhibition above about 30%). Conditions: yeast transport mutant growth, absorbance 615 nm, 18 h; stronger effect = higher value.
[9] abbreviates: H69AR cells + 2 uM doxorubicin, measured here: viability with 2 uM doxorubicin, stronger effect = lower value.
The mark [10] stands for this setting: H69AR cells, compound alone cytotoxicity.

Sequence of Receptor tyrosine-protein kinase erbB-2 (Homo sapiens) (P04626 whole entry, looked up): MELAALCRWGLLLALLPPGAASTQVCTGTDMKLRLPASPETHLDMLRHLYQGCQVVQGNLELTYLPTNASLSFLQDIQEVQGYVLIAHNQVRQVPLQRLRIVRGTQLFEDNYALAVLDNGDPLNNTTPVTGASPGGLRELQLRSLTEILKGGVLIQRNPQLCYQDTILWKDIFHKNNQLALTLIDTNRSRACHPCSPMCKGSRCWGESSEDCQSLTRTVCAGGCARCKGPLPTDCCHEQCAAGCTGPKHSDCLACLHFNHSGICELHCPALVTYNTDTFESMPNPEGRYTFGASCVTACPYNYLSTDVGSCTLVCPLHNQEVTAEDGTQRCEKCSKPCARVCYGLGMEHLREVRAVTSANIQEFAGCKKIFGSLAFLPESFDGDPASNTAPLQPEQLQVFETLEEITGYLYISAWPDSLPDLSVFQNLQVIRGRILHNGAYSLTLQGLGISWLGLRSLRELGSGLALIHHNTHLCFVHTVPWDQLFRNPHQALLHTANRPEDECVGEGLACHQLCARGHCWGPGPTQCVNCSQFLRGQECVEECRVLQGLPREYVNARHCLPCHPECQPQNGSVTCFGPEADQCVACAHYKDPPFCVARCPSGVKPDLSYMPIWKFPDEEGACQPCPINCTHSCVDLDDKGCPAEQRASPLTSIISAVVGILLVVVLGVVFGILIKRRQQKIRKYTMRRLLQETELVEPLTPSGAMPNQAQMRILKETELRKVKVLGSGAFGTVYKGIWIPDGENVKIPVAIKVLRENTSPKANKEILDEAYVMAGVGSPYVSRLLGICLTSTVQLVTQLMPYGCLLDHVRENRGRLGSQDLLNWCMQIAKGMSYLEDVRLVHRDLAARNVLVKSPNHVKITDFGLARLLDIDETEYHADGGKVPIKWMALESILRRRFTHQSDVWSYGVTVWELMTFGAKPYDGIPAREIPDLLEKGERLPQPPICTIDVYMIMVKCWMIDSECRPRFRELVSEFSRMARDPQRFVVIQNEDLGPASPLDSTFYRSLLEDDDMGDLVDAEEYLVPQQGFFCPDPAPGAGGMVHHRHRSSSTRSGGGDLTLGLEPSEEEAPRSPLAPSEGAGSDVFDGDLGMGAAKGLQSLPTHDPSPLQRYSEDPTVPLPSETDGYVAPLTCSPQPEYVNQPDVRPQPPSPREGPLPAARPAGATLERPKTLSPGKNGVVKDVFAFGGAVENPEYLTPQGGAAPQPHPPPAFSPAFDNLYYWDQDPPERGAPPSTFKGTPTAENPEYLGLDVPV

On to `CC1(C)COCN1S(=O)(=O)c1ccc(C(=O)Nc2nnc(-c3ccc(Cl)s3)o2)cc1`, for which the viability in experiment [1] was 70.5%; in experiment [3], 70.5% (inactive); in experiment [4], 4.41% (active); in experiment [5], 15% (active); in experiment [6] (setting [9]), 33.8%; in experiment [6] (setting [10]) it was 15%. Also, the Her2 level in experiment [2] is 97% (inactive). In addition, in experiment [6] (H69AR cells + 2 uM doxorubicin), the differential viability (reversal) was -18.8% (inactive). Also, the inhibition was -5.21% (inactive) in experiment [7] and -1.43% (inactive) in experiment [8].
Consider `O=S(c1ccsc1)c1ccsc1`, for which the viability is 116% in experiment [1]; 116% (inactive) in experiment [3]; 104% (inactive) in experiment [4]; 88.7% (inactive) in experiment [5]; 93.2% in experiment [6] (setting [9]); 88.7% in experiment [6] (setting [10]). The Her2 level in experiment [2] was 87% (inactive). The differential viability (reversal) in experiment [6] (H69AR cells + 2 uM doxorubicin) is -4.55% (inactive). For the same molecule, the inhibition in experiment [7] was 1.6% (inactive); in experiment [8], 1.29% (inactive).
Consider `COc1ccc(C)cc1NS(=O)(=O)c1ccc(NS(=O)(=O)c2ccc(NC(C)=O)cc2)cc1`, for which the viability was 128% in experiment [1]; 128% (inactive) in experiment [3]; 94.9% (inactive) in experiment [4]; 93.5% (inactive) in experiment [5]; 88.9% in experiment [6] (setting [9]); 93.5% in experiment [6] (setting [10]). Besides, the Her2 level in experiment [2] is 104% (inactive). Further, in experiment [6] (H69AR cells + 2 uM doxorubicin), the differential viability (reversal) was 4.67% (inactive). In addition, the inhibition in experiment [7] is -6.67% (inactive); in experiment [8], 1.29% (inactive).
Take `O=C(Nc1ccccc1N1CCOCC1)c1ccc2ccccc2n1`: the viability in experiment [1] was 90%; in experiment [3], 90% (inactive); in experiment [4], 67.4% (inactive); in experiment [5], 79.4% (inactive); in experiment [6] (setting [9]), 91.9%; in experiment [6] (setting [10]), 79.4%. The Her2 level in experiment [2] was 83.5% (inactive). For the same molecule, the differential viability (reversal) in experiment [6] (H69AR cells + 2 uM doxorubicin) was -12.4% (inactive). Further, the figures for the inhibition in experiment [7] and in experiment [8] were -4.74% (inactive) and -2% (inactive), respectively.
On to `Cc1ccc(C(=O)CSc2nnc(-c3cccnc3)n2N)cc1`, for which the viability in experiment [1] is 104%; in experiment [3] it was 104% (inactive); in experiment [4] it was 68.9% (inactive); in experiment [5], 28.2% (active); in experiment [6] (setting [9]), 77.4%; in experiment [6] (setting [10]), 28.2%. In addition, in experiment [2], the Her2 level is 89.5% (inactive). In addition, in experiment [6] (H69AR cells + 2 uM doxorubicin), the differential viability (reversal) was -49.2% (inactive). Also, the inhibition is -0.93% (inactive) in experiment [7] and 0.97% (inactive) in experiment [8].
For the molecule `CCN1CCN(C(=O)c2ccc3c(=O)n(CCC4=CCCCC4)c(=O)[nH]c3c2)CC1`, the viability in experiment [1] is 91%; in experiment [3], 91% (inactive); in experiment [4], 78.1% (inactive); in experiment [5], 84.7% (inactive); in experiment [6] (setting [9]) it was 67.9%; in experiment [6] (setting [10]), 84.7%. The Her2 level in experiment [2] was 114% (inactive). Also, the differential viability (reversal) in experiment [6] (H69AR cells + 2 uM doxorubicin) was 16.7% (inactive). The results for the inhibition in experiment [7] and in experiment [8] were -8.29% (inactive) and -0.55% (inactive), respectively.
As to `COCCSc1nnc(NC(=O)Cc2ccccc2OC)s1`, the viability in experiment [1] is 106%; in experiment [3], 106% (inactive); in experiment [4], 91% (inactive); in experiment [5] it was 98.9% (inactive); in experiment [6] (setting [9]), 91%; in experiment [6] (setting [10]), 98.9%. Also, the Her2 level in experiment [2] is 76% (inactive). In addition, the differential viability (reversal) in experiment [6] (H69AR cells + 2 uM doxorubicin) was 7.86% (inactive). Further, the inhibition was -5.39% (inactive) in experiment [7] and -1.67% (inactive) in experiment [8].
On to `CCc1nnc(NC(=O)c2ccc(COc3ccc(C)cc3)o2)s1`, for which the viability is 104% in experiment [1]; 104% (inactive) in experiment [3]; 99.5% (inactive) in experiment [4]; 106% (inactive) in experiment [5]; 111% in experiment [6] (setting [9]); 106% in experiment [6] (setting [10]). In addition, in experiment [2], the Her2 level is 93.5% (inactive). In addition, the differential viability (reversal) in experiment [6] (H69AR cells + 2 uM doxorubicin) was -4.93% (inactive). The inhibition in experiment [7] is -3.01% (inactive); in experiment [8] it was -3.17% (inactive).
Regarding `COCC(=O)N(Cc1ccc(OC)cc1)Cc1nc2ccccc2c(=O)[nH]1`, the viability was 126% in experiment [1]; 126% (inactive) in experiment [3]; 83.6% (inactive) in experiment [4]; 86.2% (inactive) in experiment [5]; 100% in experiment [6] (setting [9]); 86.2% in experiment [6] (setting [10]). In addition, in experiment [2], the Her2 level was 108% (inactive). Further, the differential viability (reversal) in experiment [6] (H69AR cells + 2 uM doxorubicin) is -13.9% (inactive). The figures for the inhibition in experiment [7] and in experiment [8] were -5.66% (inactive) and 5% (inactive), respectively.
As for `O=C(CSc1nnc(Cn2nnc(-c3ccccc3)n2)n1-c1ccccc1)Nc1ccc(F)cc1`, the viability in experiment [1] is 91%; in experiment [3] it was 91% (inactive); in experiment [4], 64.1% (inactive); in experiment [5], 75.7% (inactive); in experiment [6] (setting [9]), 71.8%; in experiment [6] (setting [10]), 75.7%. Moreover, the Her2 level in experiment [2] was 82% (inactive). For the same molecule, in experiment [6] (H69AR cells + 2 uM doxorubicin), the differential viability (reversal) is 3.96% (inactive). In addition, the inhibition was -1.45% (inactive) in experiment [7] and 13.4% (inactive) in experiment [8].
On to `Cc1c2c(nc3nc4ccccc4n13)CC(C)(C)CC2=O`, for which the viability in experiment [1] was 130%; in experiment [3], 130% (inactive); in experiment [4], 91.1% (inactive); in experiment [5], 70.9% (inactive); in experiment [6] (setting [9]) it was 34%; in experiment [6] (setting [10]), 70.9%. Moreover, in experiment [2], the Her2 level is 100% (inactive). Also, the differential viability (reversal) in experiment [6] (H69AR cells + 2 uM doxorubicin) was 36.9% (inactive). Besides, the inhibition in experiment [7] was -3.42% (inactive); in experiment [8], 4.43% (inactive).
With `CCOC(=O)N1CCC(NC(=O)CCN2C(=O)COc3ccccc32)CC1`, the viability was 100% in experiment [1]; 100% (inactive) in experiment [3]; 100% (inactive) in experiment [4]; 84.1% (inactive) in experiment [5]; 77.5% in experiment [6] (setting [9]); 84.1% in experiment [6] (setting [10]). The Her2 level in experiment [2] is 106% (inactive). The differential viability (reversal) in experiment [6] (H69AR cells + 2 uM doxorubicin) was 6.63% (inactive). Further, the inhibition is 0% (inactive) in experiment [7] and -6.17% (inactive) in experiment [8].
`Cc1nnc(NC(=O)c2ccccc2F)s1`: the viability in experiment [1] was 100%; in experiment [3] it was 100% (inactive); in experiment [4], 107% (inactive); in experiment [5] it was 104% (inactive); in experiment [6] (setting [9]), 90.2%; in experiment [6] (setting [10]) it was 104%. In addition, the Her2 level in experiment [2] is 101% (inactive). Further, the differential viability (reversal) in experiment [6] (H69AR cells + 2 uM doxorubicin) was 13.8% (inactive). Also, the inhibition in experiment [7] is -3.24% (inactive); in experiment [8], 4.76% (inactive).
Regarding `Cc1ccc(N2CCN(C(=O)c3ccccc3Br)CC2)c(C)c1`, the viability is 110% in experiment [1]; 110% (inactive) in experiment [3]; 93% (inactive) in experiment [4]; 89.2% (inactive) in experiment [5]; 78.6% in experiment [6] (setting [9]); 89.2% in experiment [6] (setting [10]). For the same molecule, in experiment [2], the Her2 level is 72% (inactive). In experiment [6] (H69AR cells + 2 uM doxorubicin), the differential viability (reversal) was 10.5% (inactive). The inhibition is -5.6% (inactive) in experiment [7] and 0.16% (inactive) in experiment [8].
